In brackets after ≈: the same amount, converted by molar mass.
Experiments:
Escherichia coli = test: Compound was evaluated for antibacterial activity against Escherichia coli; format: functional
Procedure, shortened: (§1)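 Broth microdilution MIC against E. coli ATCC 25922, P. aeruginosa ATCC 27853, S. aureus ATCC 25723. Cultures grown to midlog phase in nutrient broth, standardized to 0.5 McFarland, diluted to 5 × 10^4 cells per well. Equal volume of peptide added, 1:2 serial dilutions giving 256-2 µg/mL in medium. MIC is the lowest concentration with no turbidity […]. Median of three to seven tests.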

Homo sapiens = species on record: Homo sapiens; test: Compound was measured for sublethal concentrations (uM) in Human erythrocytes; format: functional
Procedure, shortened: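 Human erythrocytes (1 × 10^5 per well) incubated at 37 °C for 30 min with peptide. Peptide was dissolved in serum-free MEM and diluted 2-fold serially. Sublethal concentration is the highest dilution […]. A "greater than" entry means slight hemolysis at the highest concentration tested.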

Mus musculus = species on record: Mus musculus; test: (§2) Compound was tested for sublethal concentrations in 3T3 mouse fibroblast lysis.; format: functional
Procedure, shortened: (§3)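 Mouse 3T3 fibroblast monolayers, 1 day old (about 1 × 10^4 cells/well), in MEM. Peptide applied as 2-fold serial dilutions in MEM, 30 min at 37 °C alongside untreated controls. Cells then stained with 0.2% trypan blue and viewed by light microscopy. Sublethal dose is the highest dilution in which only 1-10 adherent cells stay unstained.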

Pseudomonas aeruginosa = test: Compound was evaluated for antibacterial activity against Pseudomonas aeruginosa; format: functional; procedure, shortened: as §1
Staphylococcus aureus = test: Compound was evaluated for antibacterial activity against Staphylococcus aureus; format: functional; procedure, shortened: as §1
NIH3T3 = test: as §2; format: functional, cell-based; procedure, shortened: as §3

## CC(C)C[C@H](NC(=O)[C@H](CCCCN)NC(=O)[C@H](CCCCN)NC(=O)[C@H](C)NC(=O)[C@H](CC(C)C)NC(=O)[C@H](CCCCN)NC(=O)[C@H](C)NC(=O)[C@H](CC(C)C)NC(=O)[C@H](CCCCN)NC(=O)[C@H](CCCCN)NC(=O)[C@H](C)NC(=O)[C@H](CC(C)C)NC(=O)[C@H](CCCCN)NC(=O)[C@H](C)NC(=O)[C@H](CC(C)C)NC(=O)[C@H](CCCCN)NC(=O)[C@H](CCCCN)NC(=O)[C@H](C)NC(=O)[C@H](CC(C)C)NC(=O)[C@@H](N)CCCCN)C(=O)N[C@@H](C)C(=O)O
Escherichia coli
  MIC: 4 µM (≈ 9.11 µg/mL)
Homo sapiens
  Concentration: > 250 µM
Mus musculus
  Concentration: 11 µM
Pseudomonas aeruginosa
  MIC: 4 µM (≈ 9.11 µg/mL)
Staphylococcus aureus
  MIC: 4 µM (≈ 9.11 µg/mL)

## CC(C)C[C@H](NC(=O)[C@H](C)NC(=O)[C@H](CCCCN)NC(=O)[C@H](CC(C)C)NC(=O)[C@H](C)NC(=O)[C@H](CCCCN)NC(=O)[C@H](CCCCN)NC(=O)[C@H](CC(C)C)NC(=O)[C@H](C)NC(=O)[C@H](CCCCN)NC(=O)[C@H](CC(C)C)NC(=O)[C@H](C)NC(=O)[C@H](CCCCN)NC(=O)[C@H](CCCCN)NC(=O)[C@H](CC(C)C)NC(=O)[C@H](C)NC(=O)[C@H](CCCCN)NC(=O)[C@H](CC(C)C)NC(=O)[C@H](C)NC(=O)[C@@H](N)CCCCN)C(=O)N[C@@H](CCCCN)C(=O)O
NIH3T3
  Concentration: 11 µM
Escherichia coli
  MIC: 4 µM (≈ 9.11 µg/mL)
Pseudomonas aeruginosa
  MIC: 4 µM (≈ 9.11 µg/mL)
Staphylococcus aureus
  MIC: 8 µM (≈ 18.2 µg/mL)

## CC(C)C[C@H](NC(=O)[C@H](CCCCN)NC(=O)[C@H](C)NC(=O)[C@H](CC(C)C)NC(=O)[C@H](CCCCN)NC(=O)[C@H](CCCCN)NC(=O)[C@H](C)NC(=O)[C@H](CC(C)C)NC(=O)[C@H](CCCCN)NC(=O)[C@H](C)NC(=O)[C@H](CC(C)C)NC(=O)[C@H](CCCCN)NC(=O)[C@H](CCCCN)NC(=O)[C@H](C)NC(=O)[C@H](CC(C)C)NC(=O)[C@H](CCCCN)NC(=O)[C@H](C)NC(=O)[C@H](CC(C)C)NC(=O)[C@@H](N)CCCCN)C(=O)N[C@@H](C)C(=O)N[C@@H](CCCCN)C(=O)O
Escherichia coli
  MIC: 4 µM (≈ 9.11 µg/mL)
Homo sapiens
  Concentration: > 520 µM
Mus musculus
  Concentration: 9 µM
Pseudomonas aeruginosa
  MIC: 4 µM (≈ 9.11 µg/mL)
Staphylococcus aureus
  MIC: 4 µM (≈ 9.11 µg/mL)

## CC(C)C[C@H](NC(=O)[C@H](CCCCN)NC(=O)[C@H](C)NC(=O)[C@H](CC(C)C)NC(=O)[C@H](CCCCN)NC(=O)[C@H](CCCCN)NC(=O)[C@H](C)NC(=O)[C@H](CC(C)C)NC(=O)[C@H](CCCCN)NC(=O)[C@H](C)NC(=O)[C@H](CC(C)C)NC(=O)[C@@H](N)CCCCN)C(=O)N[C@@H](C)C(=O)N[C@@H](CCCCN)C(=O)O
Escherichia coli
  MIC: 6 µM (≈ 9.14 µg/mL)
Homo sapiens
  Concentration: > 750 µM
Mus musculus
  Concentration: > 517 µM
Pseudomonas aeruginosa
  MIC: 6 µM (≈ 9.14 µg/mL)
Staphylococcus aureus
  MIC: 6 µM (≈ 9.14 µg/mL)

## CC[C@H](C)[C@H](NC(=O)CN)C(=O)NCC(=O)N[C@@H](C)C(=O)N[C@H](C(=O)N[C@@H](CC(C)C)C(=O)N[C@@H](CCCCN)C(=O)N[C@H](C(=O)N[C@@H](CC(C)C)C(=O)N[C@H](C(=O)N[C@H](C(=O)NCC(=O)N[C@@H](CC(C)C)C(=O)N1CCC[C@H]1C(=O)N[C@@H](C)C(=O)N[C@@H](CC(C)C)C(=O)N[C@H](C(=O)N[C@@H](CO)C(=O)N[C@@H](Cc1c[nH]c2ccccc12)C(=O)N[C@H](C(=O)N[C@@H](CCCCN)C(=O)N[C@@H](CCCNC(=N)N)C(=O)N[C@@H](CCCCN)C(=O)N[C@@H](CCCNC(=N)N)C(=O)N[C@@H](CCC(N)=O)C(=O)N[C@@H](CCC(N)=O)C(N)=O)[C@@H](C)CC)[C@@H](C)CC)[C@@H](C)O)[C@@H](C)O)C(C)C)C(C)C
Homo sapiens
  Concentration: 1 µM
Mus musculus
  Concentration: 1 µM

## H-GIGKFLHSAKKFGKAFVGEIMNS-NH2
Escherichia coli
  MIC: 10 µM
Homo sapiens
  Concentration: > 460 µM
Mus musculus
  Concentration: 60 µM
Pseudomonas aeruginosa
  MIC: 5 µM
Staphylococcus aureus
  MIC: 19 µM

## H-KAAKKAAKAAKKAA-OH
Escherichia coli
  MIC: 47 µM
Homo sapiens
  Concentration: > 670 µM
Mus musculus
  Concentration: > 525 µM
Staphylococcus aureus
  MIC: > 256 µM

## H-KAAKKAAKAAKKAAKAAKKAA-OH
Escherichia coli
  MIC: 8 µM
Homo sapiens
  Concentration: > 1630 µM
Mus musculus
  Concentration: > 440 µM
Staphylococcus aureus
  MIC: 8 µM

## H-KLAKKLA-OH
Escherichia coli
  MIC: > 100 µM
Pseudomonas aeruginosa
  MIC: > 100 µM
Staphylococcus aureus
  MIC: > 100 µM

## H-KLAKKLAKLAKKLA-OH
Escherichia coli
  MIC: 6 µM
Homo sapiens
  Concentration: > 750 µM
Mus musculus
  Concentration: > 272 µM
Pseudomonas aeruginosa
  MIC: 3 µM
Staphylococcus aureus
  MIC: 6 µM

## H-KLAKLAK-OH
Escherichia coli
  MIC: > 95 µM
Pseudomonas aeruginosa
  MIC: > 95 µM
Staphylococcus aureus
  MIC: > 95 µM

## H-KLGKKLGKLGKKLG-OH
Escherichia coli
  MIC: 22 µM
Homo sapiens
  Concentration: > 780 µM
Staphylococcus aureus
  MIC: 22 µM

## H-KLGKKLGKLGKKLGKLGKKLG-OH
Escherichia coli
  MIC: 4 µM
Homo sapiens
  Concentration: > 570 µM
Mus musculus
  Concentration: > 393 µM
Pseudomonas aeruginosa
  MIC: 4 µM
Staphylococcus aureus
  MIC: 4 µM

— ChEMBL document CHEMBL1129261, “De novo antimicrobial peptides with low mammalian cell toxicity” (1996)
